From ChEMBL document CHEMBL1932939, “Synthesis and cytotoxic evaluation of thiourea and N-bis-benzothiazole derivatives: a novel class of cytotoxic agents” (Bioorg Med Chem Lett, 2012)

Columns and labels:
U-937 = assay: Cytotoxicity against human U937 cells after 48 hrs by MTT assay; format: functional, cell-based
In short: (§1)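 IC50 is taken as the concentration that gives a 50% drop in cell number relative to control cultures grown without inhibitor. Etoposide serves as the standard positive-control drug.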

THP-1 [1] = assay: Cytotoxicity against human THP1 cells after 48 hrs by MTT assay; format: functional, cell-based; settings: THP-1, 48 h; in short: as §1
B16-F10 = assay: Cytotoxicity against mouse B16F10 cells after 48 hrs by MTT assay; format: functional, cell-based; settings: B16-F10, 48 h; in short: as §1
THP-1 [2] = assay: Ratio of IC50 for mouse B16F10 cells to IC50 for human THP1 cells after 48 hrs by MTT assay; format: functional
THP-1 [3] = assay: Ratio of IC50 for human U937 cells to IC50 for human THP1 cells after 48 hrs by MTT assay; format: functional

Compound | IC50 (U-937; Homo sapiens, U-937, 48 h) [µM] | IC50 (THP-1 [1]) [µM] | IC50 (B16-F10) [µM] | IC50 (U-937; u-937) [µM] | Ratio IC50 (THP-1 [2]) | Ratio IC50 (THP-1 [3])
S=C(Nc1ccccc1)Nc1nc2ccccc2s1 | > 50 | 36.5 | > 50 |  |  | 
Fc1ccc(NC(=S)Nc2nc3ccccc3s2)cc1 | 32 | 26.7 | > 50 |  |  | 
S=C(Nc1ccc(Cl)cc1)Nc1nc2ccccc2s1 | > 50 | 39 | > 50 |  |  | 
Fc1ccc2nc(NC(=S)Nc3ccccc3)sc2c1 | > 50 | 46.6 | > 50 |  |  | 
Fc1ccc(NC(=S)Nc2nc3ccc(F)cc3s2)cc1 | 16.2 | 34.6 | 47.7 |  |  | 
Fc1ccc2nc(NC(=S)Nc3ccc(Cl)cc3)sc2c1 | 18.7 | 31.2 | 48.1 |  |  | 
S=C(Nc1ccccc1)Nc1nc2c(Cl)cccc2s1 | > 50 | 31.8 | > 50 |  |  | 
Fc1ccc(NC(=S)Nc2nc3c(Cl)cccc3s2)cc1 | > 50 | > 50 | > 50 |  |  | 
Cc1ccc2nc(NC(=S)Nc3ccccc3)sc2c1 | > 50 | > 50 | > 50 |  |  | 
Cc1ccc2nc(NC(=S)Nc3ccc(F)cc3)sc2c1 | > 50 | 36.9 | > 50 |  |  | 
CCOc1ccc2nc(NC(=S)Nc3ccccc3)sc2c1 | 37.7 | 43.8 | > 50 |  |  | 
CCOc1ccc2nc(NC(=S)Nc3ccc(F)cc3)sc2c1 | 28.1 | 39.5 | > 50 |  |  | 
c1ccc2sc(Nc3nc4ccccc4s3)nc2c1 | 40 | 28.8 | > 50 |  |  | 
Clc1ccc2nc(Nc3nc4ccccc4s3)sc2c1 | > 50 | 45.4 | > 50 |  |  | 
Fc1ccc2nc(Nc3nc4ccc(F)cc4s3)sc2c1 | 27.4 | 17.5 | 47.5 |  |  | 
Fc1ccc2nc(Nc3nc4ccc(Cl)cc4s3)sc2c1 | > 50 | 41 | 41.9 |  |  | 
Fc1ccc2nc(Nc3nc4c(Cl)cccc4s3)sc2c1 | > 50 | 36.2 | > 50 |  |  | 
Cc1ccc2nc(Nc3nc4ccccc4s3)sc2c1 | 48.4 | 34.2 | > 50 |  |  | 
CCOc1ccc2nc(Nc3nc4ccccc4s3)sc2c1 | > 50 | 37.1 | > 50 |  |  | 
CCOc1ccc2nc(Nc3nc4ccc(F)cc4s3)sc2c1 | 26.6 | 39 | 33.2 |  |  | 
Fc1ccc2nc(Nc3nc4ccccc4s3)sc2c1 | 40.6 | > 50 | > 50 | 43.5 |  | 
Clc1cccc2sc(Nc3nc4ccccc4s3)nc12 | > 50 | > 50 | 29.5 |  |  | 
Cc1ccc2nc(Nc3nc4ccc(F)cc4s3)sc2c1 | > 50 | > 50 | 29.6 |  |  | 
COc1cc([C@@H]2c3cc4c(cc3[C@@H](O[C@@H]3O[C@@H]5CO[C@@H](C)O[C@H]5[C@H](O)[C@H]3O)[C@H]3COC(=O)[C@H]23)OCO4)cc(OC)c1O [ETOPOSIDE] |  |  | 18.7 |  | 9 | 9
